OXTR potentiate – potentiates the human oxytocin receptor response. P30559. CHO-OTR cells, Fluo-8 calcium fluorescence, potentiator mode; 0% = oxytocin EC15, 100% = EC100. activation, % at 3 µM. 320,000 compounds, 0.061% hits;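 active = activation above that plate's cutoff, the mean activation of tested compounds plus 3 SD, cut at about 6.6% in these data, passing the limit was not always enough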
Target sequence (P30559 whole entry, looked up): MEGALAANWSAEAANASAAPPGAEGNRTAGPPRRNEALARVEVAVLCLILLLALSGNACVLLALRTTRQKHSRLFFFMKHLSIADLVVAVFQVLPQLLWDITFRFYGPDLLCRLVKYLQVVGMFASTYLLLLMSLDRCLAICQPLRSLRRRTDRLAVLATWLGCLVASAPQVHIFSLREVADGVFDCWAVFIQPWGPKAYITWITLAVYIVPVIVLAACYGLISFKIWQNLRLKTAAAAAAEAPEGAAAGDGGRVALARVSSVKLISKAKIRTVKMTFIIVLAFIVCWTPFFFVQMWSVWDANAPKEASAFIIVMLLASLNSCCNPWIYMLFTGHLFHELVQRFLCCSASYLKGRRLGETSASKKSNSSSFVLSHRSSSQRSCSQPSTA
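System: human OTR in CHO cells; Also added: sub-maximal oxytocin, roughly EC15; Timing: compound 6 min at room temperature before oxytocin, 100 s read; Technique: Fluo-8 intracellular calcium fluorescence, ex 470-495, em 515-575 nm; Controls: oxytocin EC15 low and EC100 high; Replication: singlicate.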
OXTR ag – agonists of human oxytocin receptor; activation, % at 3 µM; CHO-OTR cells, Fluo-8 calcium fluorescence; normalized: DMSO 0%, oxytocin 100%; 320,000 compounds, 0.32% hits; AID 2435; P30559;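 active = activation above the mean of all tested compounds plus 3 SD, cutoff set per screening run, cut at about 20% in these data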;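 also: peak over basal fluorescence ratio from a 100 s FLIPR kinetic read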
TAAR1 antagonist – antagonists of human TAAR1 | CHO RD-HGA16 TAAR1, Fluo-8 calcium fluorescence, antagonist | AID 624466 | inhibition, % at 3 µM | 360,000 compounds, 1.5% hits | Q96RJ0;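 active = inhibition above a per-plate cutoff, the mean inhibition of test compounds on that plate plus 3 SD, cut at about 49% in these data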
Target sequence (Q96RJ0 whole entry, looked up): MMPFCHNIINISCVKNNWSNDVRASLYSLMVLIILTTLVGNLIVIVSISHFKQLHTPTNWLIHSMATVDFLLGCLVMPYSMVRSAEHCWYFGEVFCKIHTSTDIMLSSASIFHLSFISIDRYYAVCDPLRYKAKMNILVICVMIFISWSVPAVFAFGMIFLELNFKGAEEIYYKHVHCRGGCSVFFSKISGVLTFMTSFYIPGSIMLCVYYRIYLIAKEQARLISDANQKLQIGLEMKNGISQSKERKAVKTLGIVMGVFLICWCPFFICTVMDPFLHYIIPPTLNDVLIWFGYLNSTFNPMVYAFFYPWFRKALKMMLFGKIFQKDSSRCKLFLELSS
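Test system: hTAAR1-expressing CHO RD-HGA16 cells, Gα16-coupled; Probe or stimulus: EC80 β-phenethylamine stimulus; Compound dosing: single nominal final test compound concentration of 3 µM; Timing: 140 s kinetic read after compound, 140 s after agonist; Signal: Fluo-8 calcium-sensitive fluorescence; Measure: % inhibition of agonist calcium response; Controls: DMSO and EC80 PEA controls.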
TAAR1 agonist – agonists of human TAAR1. 360,000 compounds, 0.99% hits. CHO RD-HGA16 TAAR1, Fluo-8 calcium fluorescence; vehicle wells 0%, saturating PEA agonist 100%. activation, % at 3 µM. Q96RJ0. AID 624467;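 active = activation above the mean activation of all test compounds in the run plus 3 SD, cut at about 38% in these data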
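Test system: RD-HGA16 (CHO) cells co-expressing Gα16 and hTAAR1; dosing: one-point dosing at 3 µM (nominal); timing: 17-24 h seeding, 75 min 37 °C dye, 30 min RT; signal: kinetic Fluo-8 calcium fluorescence; read-out basis: % activation relative to PEA EC100 response; controls: DMSO and PEA EC100; replicates: n 1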
V1aR counter – V1a receptor agonism, counter-screen for OXTR agonists | P37288 | CHO-V1R cells, Fluo-8 calcium fluorescence, agonist mode; 0% DMSO, 100% 3 nM vasopressin | activation, % at 3 µM | 320,000 compounds, 0.25% hits | AID 2797;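 active = activation above the mean activation of all tested compounds plus 3 SD, per screening run, cut at about 20% in these data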;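 also: signal is peak over basal fluorescence ratio across a 100 second FLIPR read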
TAAR1 nonsel count – counter-screen for TAAR1 antagonists: nonselective antagonists; shares compounds with TAAR1 antagonist; counterscreen cell line, calcium fluorescence, antagonist mode; inhibition, % at 3 µM; 2,400 compounds, 77% hits; in the data active = inhibition above about 22%;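 also: CHO-Ga16 host cells stimulated with ATP at an EC80 level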
TAAR1 ant conf – confirmation of human TAAR1 antagonists; 2,400 compounds, 40% hits; TAAR1-expressing cells, fluorescence antagonist read-out; shares compounds with TAAR1 antagonist; inhibition, % at 3 µM; in the data active = inhibition above about 49%;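 also: CHO-Ga16 host cells challenged with agonist PEA near its EC80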
Ga16 nonsel ag – nonselective Ga16 agonism, counter-screen; shares compounds with TAAR1 antagonist; Ga16-expressing cells, calcium fluorescence, agonist counterscreen; activation, % at 3 µM; 2,400 compounds, 18% hits; in the data active = activation above about 12%
TAAR1 ag count – counter-screen for human TAAR1 antagonists: TAAR1 agonists. shares compounds with TAAR1 antagonist. hTAAR1 cell line, fluorescence activation, agonist mode. activation, % at 3 µM. 2,400 compounds, 2% hits. AID 651955; in the data active = activation above about 37%;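 also: CHO cells stably expressing TAAR1 with calcium dye readout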
Hits are given with their value; . = inactive; / = no result given. This is a sample that favours compounds with a hit; in the whole collection about 2.3% have one here.

SMILES	OXTR potentiate	OXTR ag	TAAR1 antagonist	TAAR1 agonist	V1aR counter	TAAR1 nonsel count	TAAR1 ant conf	Ga16 nonsel ag	TAAR1 ag count
CC(C)(C)OC(=O)N1CCN(C(=O)c2[nH]cnc2C(=O)N[C@@H](Cc2ccccc2)C(=O)OCc2ccccc2)CC1	.	.	68.9	.	.	22.7	.	.	.
COc1ccc(C(CCNCc2ccccc2)c2ccc(F)cc2)cc1 (centres undefined)	.	.	.	.	.	/	/	/	/
Cc1ccc(CNC(=O)c2cc(=O)c3ccc(C)cc3o2)cc1	.	.	.	.	.	/	/	/	/
CCn1c(NC(=O)c2cccc(Cn3cc(Cl)cn3)c2)nc2ccccc21	.	.	66	.	.	26	.	.	.
O=C(Nc1ccccc1)c1ccccc1OCc1ccc(F)cc1	.	.	.	.	.	/	/	/	/
C[C@@H]1CN([C@@H](C)CO)C(=O)CCCn2cc(nn2)CO[C@H]1CN(C)C(=O)CCC(F)(F)F	/	/	.	.	/	/	/	/	/
COc1ccc(CC(=O)Nc2c(C(=O)N3CCN(c4ncccn4)CC3)oc3ccccc23)cc1	.	.	.	.	.	/	/	/	/
O=C(NCCc1ccccc1)c1ccc2c(c1)S(=O)(=O)c1cc(Cl)ccc1C2=O	.	.	.	.	.	/	/	/	/
COc1ccccc1N1CCN(Cc2nc(N)nc(Nc3ccc(C)cc3)n2)CC1	.	.	.	.	.	/	/	/	/
COc1cc(NC(=O)c2ccccc2OCc2ccccc2)cc(OC)c1OC	.	.	61	.	.	.	.	.	.
CC1(C)c2[nH]c3ccccc3c2C[C@@H]2C(=O)N(c3ccc(F)cc3F)C(=O)N21	.	.	61	.	.	40	52	17	.
CC(C)COc1ccc(C(=O)NNC(=O)c2ccc(=O)[nH]c2)cc1	.	.	103	.	.	.	.	.	.
C=CCn1c(=O)/c(=C/c2ccc(O)cc2)s/c1=C(/C#N)c1nnc2n1CCCCC2	.	.	.	.	.	/	/	/	/
CC[C@H]1c2[nH]c3ccccc3c2C[C@H]2C(=O)N(c3ccc(F)cc3)C(=O)N21	.	.	.	.	.	/	/	/	/
COc1ccc(CN(Cc2ccccn2)C(=O)CN2C(=O)C(C)Oc3ccccc32)cc1 (centres undefined)	.	.	52	.	.	29	49	.	.
Cc1cccc(C(=O)OC(C)C(=O)Nc2ccc(S(=O)(=O)N3CCCC3)cc2)c1O (centres undefined)	.	.	68	.	.	36	55	12	.
CCCn1c(SCC(=O)NCc2ccc(Cl)cc2)n[nH]c1=O	.	.	.	.	.	/	/	/	/
NC(Cc1ccccc1)c1csc(Nc2nncc3ccccc23)n1 (centres undefined)	/	/	.	.	/	/	/	/	/
O=C(N/C(=C\c1ccc(Cl)cc1)C(=O)N1CCOCC1)c1ccc([N+](=O)[O-])cc1	.	.	.	.	.	/	/	/	/
COc1ccc(C(=O)c2cnc3ccccc3c2-c2ccccc2)cc1	.	.	57	.	.	.	.	.	.
C#CCOCCOCCOCCNc1nc(N2CCOCC2)nc(N2CCN(C(=O)[C@H](C)n3cc(CCC(=O)O)nn3)CC2)n1	/	/	107	.	/	.	.	.	.
CCN(CC(=O)NCc1cccs1)C(=O)/C=C/c1cccc(Br)c1	.	.	.	.	.	/	/	/	/
COc1ccc(CC(=O)N(Cc2ccccc2)c2ccccc2)cc1S(=O)(=O)N1CCOCC1	.	.	82	.	.	32	55	15	.
CCCc1cc(=O)oc2cc(OCC(=O)NCCc3c[nH]c4ccc(OC)cc34)ccc12	.	.	59.9	.	.	29.9	.	.	.
Cc1cc(/C=N/NC(N)=S)c(C)n1-c1ccc(Cl)cc1	.	.	84	.	.	.	83	16	.
SMILES	OXTR potentiate	OXTR ag	TAAR1 antagonist	TAAR1 agonist	V1aR counter	TAAR1 nonsel count	TAAR1 ant conf	Ga16 nonsel ag	TAAR1 ag count
O=C(COc1ccc(/C=N/NC(=O)c2ccccc2O)cc1)Nc1ccc([N+](=O)[O-])cc1	.	.	63	.	.	29	.	.	.
Cc1ccc(C)c(Nc2ccc3nonc3c2[N+](=O)[O-])c1	/	/	.	.	/	/	/	/	/
Cc1ccc(C(=O)CN(CCCC(N)=O)C(=O)c2ccncc2)cc1	.	.	.	.	.	/	/	/	/
COc1ccccc1CNc1nc(NCc2cccs2)nc2ccsc12	/	/	76	.	/	62	80	34	49
CC(=O)N1CCN(c2ccc(NC(=O)c3ccc(C(C)(C)C)cc3)cc2)CC1	.	.	62	.	.	29	.	.	.
O=C(Nc1ccc(Cc2ccncc2)cc1)c1ccc(N2CCOCC2)c([N+](=O)[O-])c1	.	.	95	.	.	33	52	14	.
CC(C)[C@H](NC(=O)c1ccccc1)C(=O)OCC(=O)/C=C1/N(C)c2ccccc2C1(C)C	.	.	71	.	.	41	55	.	.
O=C(Nc1ccc(N2CCOCC2)c(S(=O)(=O)Nc2ccccc2Cl)c1)c1ccc(F)cc1	.	.	70	.	.	36	53	13	.
CNC(=O)c1ccccc1NC(=O)C1CC(=O)N(c2ccc(OC)cc2)C1 (centres undefined)	.	.	.	.	.	/	/	/	/
CCOC(=O)C1CCCN(c2c(C(=O)c3ccccc3)cnc3ccc(OC)cc23)C1 (centres undefined)	.	.	86	.	.	.	66	.	.
COc1ccc(NC(=O)CC2C(=O)N(C)C(=S)N2CCc2ccccc2F)cc1 (centres undefined)	.	.	57	.	.	37	56	12	.
COc1ccccc1-c1ccc(OCCCN2CCC(C(O)(c3ccccc3)c3ccccc3)CC2)cc1	/	/	56	.	/	42	59	15	.
CCC(C)(C)NC(=O)c1ccc2c(c1)N(CC(=O)NC1CCCC1)C(=O)C(C)(C)O2	.	.	.	.	.	/	/	/	/
COc1ccc(C(=O)/C=C/c2cccc(OCc3ccccc3)c2)cc1CSCC(=O)O	.	.	.	.	.	/	/	/	/
CC[C@@]1(C(=O)OC)N[C@H](CN(C)C(=O)c2ccc(C(C)(C)C)cc2)[C@@H]2C(=O)N(Cc3ccccc3)C(=O)[C@@H]21	.	.	66	.	.	28	51	.	.
CCCCN(Cc1cc2ccccc2[nH]c1=O)S(=O)(=O)c1ccc(C)cc1	.	.	63	.	.	.	.	.	.
COc1ccc(CNC(=O)COc2cc3c(c4oc(=O)cc(C)c24)CCC(C)(C)O3)c(OC)c1	/	/	73.2	.	/	24.9	.	.	.
CC(C)CN(C(=O)Cn1c(Cl)nc2c1c(=O)n(C)c(=O)n2C)C1CCS(=O)(=O)C1 (centres undefined)	.	.	.	.	.	/	/	/	/
O=C(c1ccccc1)c1ccc[nH]1	/	/	.	.	/	/	/	/	/
